Measurements taken from ChEMBL document CHEMBL3407476, “Design, synthesis and cytotoxic evaluation of 4-methylidenepyrazolidin-3-ones” (Eur J Med Chem, 2015).

Tests used:
[1] = Cytotoxicity against human HL60 cells assessed as growth inhibition after 48 hrs by MTT assay; assay type: functional, cell-based; conditions: HL-60, 48 h
How it was run: (§1)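 Leukemia cells in RPMI 1640 and MCF-7 in DMEM, both with 10% heat-inactivated FBS. HUVECs were grown per the supplier's protocol at passages 3–8. Cultures were kept at 37 °C in humidified 5% CO₂ and seeded at 8 × 10³ cells/well. After 24 h, compounds from fresh DMSO stocks were added over 10^-7 to 10^-3 M. Absorbance was read at 560 nm against untreated cells. IC50 came from concentration–response curves, as mean ± SD of at least three experiments.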

[2] = Cytotoxicity against human NALM6 cells assessed as growth inhibition after 48 hrs by MTT assay; assay type: functional, cell-based; conditions: NALM-6, 48 h; how it was run: as §1
[3] = system: MCF7; test: Cytotoxicity against human MCF7 cells assessed as growth inhibition after 48 hrs by MTT assay; assay type: functional, cell-based; conditions: MCF7, 48 h; how it was run: as §1
[4] = Therapeutic index, ratio of IC50 for HUVEC to IC50 for human NALM6 cells; assay type: cell-based, NALM-6; conditions: HUVEC and NALM6 cells, read-out: Ratio IC50
[5] = system: HUVEC; test: Cytotoxicity against HUVEC assessed as growth inhibition after 48 hrs by MTT assay; assay type: cell-based; conditions: Homo sapiens; how it was run: as §1
[6] = Therapeutic index, ratio of IC50 for HUVEC to IC50 for human HL60 cells; assay type: cell-based, HL-60; conditions: HUVEC and HL60 cells, read-out: Ratio IC50

| SMILES | IC50 [1] [µM] | IC50 [2] [µM] | IC50 [3] [µM] | selectivity ratio [4] | IC50 [5] [µM] | selectivity ratio [6] |
| --- | --- | --- | --- | --- | --- | --- |
| C=C1C(=O)N(c2ccccc2)N(C)C1CCCC (stereo not given) | 460 | 432 | 235 | – | – | – |
| C=C1C(=O)N(c2ccccc2)N(c2ccccc2)C1C (stereo not given) | 5.85 | 6.98 | 12.5 | 4 | 29.9 | 5 |
| C=C1C(=O)N(c2ccccc2)N(C)C1c1ccc(OC)cc1 (stereo not given) | 37.3 | 49.3 | 75 | – | – | – |
| C=C1C(=O)N(c2ccccc2)N(c2ccccc2)C1CC (stereo not given) | 8.89 | 14.9 | 20 | – | 23.9 | – |
| C=C1C(=O)N(c2ccccc2)N(c2ccccc2)C1CCCC (stereo not given) | 8.92 | 29.1 | 25.2 | – | 27 | – |
| C=C1CN(C)N(c2ccc(Cl)cc2)C1=O | 38.1 | 51.9 | 45.2 | – | – | – |
| C=C1CN(C)N(c2ccc(Br)cc2)C1=O | 51.8 | 62 | 43.8 | – | – | – |
| C=C1CN(C)N(c2ccccc2)C1=O | 45.7 | 56 | 56 | – | – | – |
| C=C1C(=O)N(c2ccccc2)N(c2ccccc2)C1c1ccccc1 (stereo not given) | 1.61 | 3.82 | 4.5 | – | 4.46 | – |
| C=C1C(=O)N(c2ccccc2)N(C)C1C (stereo not given) | 531 | 412 | 153 | – | – | – |
| C=C1C(=O)N(c2ccccc2)N(C)C1CC (stereo not given) | 750 | 576 | 185 | – | – | – |
| C=C1C(=O)N(c2ccccc2)N(C)C1CCCCCCCCC (stereo not given) | 49.9 | 57.5 | 91.1 | – | – | – |
| C=C1C(=O)NC(C)C1c1ccc(Br)cc1 (stereo not given) | 515 | 439 | – | – | – | – |
| C=CC1C(=C)C(=O)N(c2ccccc2)N1c1ccccc1 (stereo not given) | 1.32 | 0.74 | 5.1 | 4 | 2.73 | – |
| C=C1C(=O)N(c2ccccc2)N(C)C1c1ccccc1 (stereo not given) | 40.9 | 24.4 | 84.4 | – | – | – |
| C=C1CN(C)N(c2ccc(C)cc2)C1=O | 65.7 | 90.1 | 59.1 | – | – | – |
